According to ChEMBL document CHEMBL1212790, “Triclosan resistance of Pseudomonas aeruginosa PAO1 is due to FabV, a triclosan-resistant enoyl-acyl carrier protein reductase” (2010):
≈ marks a conversion by molar mass, not a printed value. Calls of active or inactive are those of the source. The rule behind the calls is not given here.

Assays:
Pseudomonas aeruginosa [1] = assay: Activity of Pseudomonas aeruginosa PA0170 fabV in presence of 100 uM NADH
Summary of the method: (§1)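 Cell extracts (2 μg) of the P. aeruginosa deletion strains (PAO170 ΔfabV, PAO272 ΔfabI) were assayed for NADH-dependent enoyl-ACP reductase activity in 70 μl of 0.1 M sodium phosphate pH 7.5 with 0.1 mM NADH. Reactions were started with 100 μM trans-2-decenoyl-ACP and run with or without 15 μg/ml triclosan. Values are means plus standard deviations of three experiments.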

[2] = biological target: T1, Enoyl-[acyl-carrier-protein] reductase [NADH] FabI (Pseudomonas aeruginosa) (UniProt Q9ZFE4); assay: Inhibition of Pseudomonas aeruginosa PAO272 fabI assessed as reduction of Enoyl-[acyl-carrier-protein] reductase activity at 15 ug/ml
T1 sequence (whole entry): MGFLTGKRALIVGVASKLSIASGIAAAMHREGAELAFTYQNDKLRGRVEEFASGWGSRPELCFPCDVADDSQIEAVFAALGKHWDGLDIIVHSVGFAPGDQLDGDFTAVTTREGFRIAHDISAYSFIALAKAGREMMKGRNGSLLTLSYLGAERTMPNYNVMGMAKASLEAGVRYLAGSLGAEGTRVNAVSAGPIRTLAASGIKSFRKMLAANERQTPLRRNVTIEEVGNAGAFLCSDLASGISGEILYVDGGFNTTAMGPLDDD
Summary of the method: (§2)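 Cell-extract ENR assay (70 μl) in 0.1 M sodium phosphate pH 7.5 with 0.1 mM NADH and 2 μg of cell extract. Started with 100 μM trans-2-decenoyl-ACP, with or without 15 μg/ml triclosan. NADH-dependent activity followed as the drop in A340. Means plus standard deviations of three experiments.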

Escherichia coli [3] = assay: Antibacterial activity against Escherichia coli W3110 containing pZL17 expressing Pseudomonas aeruginosa fabI gene assessed as microbial growth inhibition; assay type: functional
Summary of the method: (§3)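 Triclosan MIC on LB agar plates carrying serial dilutions of triclosan; cells plated and plates incubated at 37°C. MIC taken as the triclosan concentration of the first plate without growth. E. coli hosts (W3110, MG1655) carried pBluescript SK(+)-derived plasmids encoding fabV or fabI, or the empty vector.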

[4] = biological target: T1, Enoyl-[acyl-carrier-protein] reductase [NADH] FabI (Pseudomonas aeruginosa); assay: Inhibition of Pseudomonas aeruginosa PAO272 fabI assessed as reduction of [1-14C]acetate incorporation into phospholipids
Pseudomonas aeruginosa [5] = assay: Inhibition of Pseudomonas aeruginosa PA0170 fabV assessed as reduction of [1-14C]acetate incorporation into phospholipids
Escherichia coli [6] = assay: Antibacterial activity against Escherichia coli MG1655 pZL17 expressing Pseudomonas aeruginosa fabI gene assessed as microbial growth inhibition; assay type: functional; summary of the method: as §3
Pseudomonas aeruginosa [7] = assay: Inhibition of wild type Pseudomonas aeruginosa ENR assessed as reduction of [1-14C]acetate incorporation into phospholipids
Escherichia coli [8] = assay: Antibacterial activity against Escherichia coli MG1655 containing pZL19 expressing Escherichia coli fabI gene assessed as microbial growth inhibition; assay type: functional; summary of the method: as §3
Pseudomonas aeruginosa [9] = assay: Antibacterial activity against Pseudomonas aeruginosa PA0170 lacking fabV gene assessed as microbial growth inhibition
Pseudomonas aeruginosa [10] = assay: Inhibition of Pseudomonas aeruginosa fabV activity assessed as conversion of […] at 1000 ug/ml in presence of 2.5 M urea
Summary of the method: (§4)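 3-Hydroxydecanoyl-ACP dehydrated to trans-2-decenoyl-ACP with E. coli FabZ, then split into tubes holding dried triclosan (added from an ethanol stock and dried down). Purified His-tagged PaFabV or PaFabI added; reduction in 0.1 M sodium phosphate pH 7.0 with NADH, 1 h. Products resolved by conformationally sensitive PAGE with 2.5 M urea and Coomassie staining.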

Escherichia coli [11] = assay: Antibacterial activity against Escherichia coli W3110 containing empty vector pBluescript at 37 deg C; assay type: functional; summary of the method: as §3
Escherichia coli [12] = assay: Antibacterial activity against Escherichia coli MG1655 containing empty vector pBluescript assessed as microbial growth inhibition; assay type: functional; summary of the method: as §3
Pseudomonas aeruginosa [13] = assay: Antibacterial activity against Pseudomonas aeruginosa PA0272 lacking fabI assessed as microbial growth inhibition
Escherichia coli [14] = assay: Antibacterial activity against Escherichia coli MG1655 pZL16 expressing Pseudomonas aeruginosa fabV gene assessed as microbial growth inhibition; assay type: functional; summary of the method: as §3
Pseudomonas aeruginosa [15] = assay: Inhibition of wild type Pseudomonas aeruginosa ENR at 15 ug/ml; summary of the method: as §2
[16] = biological target: T1, Enoyl-[acyl-carrier-protein] reductase [NADH] FabI (Pseudomonas aeruginosa); assay: Inhibition of Pseudomonas aeruginosa fabI activity assessed as conversion of 3-hydroxydecanoyl-ACP to trans-2-decenoyl-ACP at 10 ug/ml in presence of 2.5 M urea; summary of the method: as §4
Escherichia coli [17] = assay: Antibacterial activity against Escherichia coli W3110 containing pZL19 expressing sEscherichia coli fabI gene assessed as microbial growth inhibition; assay type: functional; summary of the method: as §3
Pseudomonas aeruginosa [18] = assay: Inhibition of Pseudomonas aeruginosa PA0170 fabV assessed as reduction of Enoyl-[acyl-carrier-protein] reductase activity at 15 ug/ml; summary of the method: as §2
Pseudomonas aeruginosa [19] = assay: Antibacterial activity against Pseudomonas aeruginosa PA01 assessed as microbial growth inhibition; assay type: functional
Escherichia coli [20] = assay: Antibacterial activity against Escherichia coli W3110 containing pZL16 expressing sPseudomonas aeruginosa fabV gene assessed as microbial growth inhibition; assay type: functional; summary of the method: as §3
[21] = compound: C/C=C/C(=O)SCCNC(=O)CCNC(=O)[C@@H](O)C(C)(C)COP(=O)(O)OP(=O)(O)OC[C@H]1O[C@@H](n2cnc3c(N)ncnc32)[C@H](O)[C@@H]1OP(=O)(O)O; assay: Inhibition of Pseudomonas aeruginosa PAO272 fabI in presence of 100 uM NADH; summary of the method: as §1

C/C=C/C(=O)SCCNC(=O)CCNC(=O)[C@@H](O)C(C)(C)COP(=O)(O)OP(=O)(O)OC[C@H]1O[C@@H](n2cnc3c(N)ncnc32)[C@H](O)[C@@H]1OP(=O)(O)O
Km (Pseudomonas aeruginosa [1]): 704 µM
Vmax (Pseudomonas aeruginosa [1]): 7.9 nmol/min/mg

Oc1cc(Cl)ccc1Oc1ccc(Cl)cc1Cl [TRICLOSAN]
inhibition [2]: inactive
MIC (Escherichia coli [3]): 4 µg/mL (≈ 13.8 µM)
inhibition [4]: inactive
inhibition (Pseudomonas aeruginosa [5]): Active
MIC (Escherichia coli [6]): 4 µg/mL (≈ 13.8 µM)
inhibition (Pseudomonas aeruginosa [7]): inactive
MIC (Escherichia coli [8]): 3 µg/mL (≈ 10.4 µM)
MIC (Pseudomonas aeruginosa [9]): 1 µg/mL (≈ 3.45 µM)
inhibition (Pseudomonas aeruginosa [10]): inactive
MIC (Escherichia coli [11]): 0.2 µg/mL (≈ 0.691 µM)
MIC (Escherichia coli [12]): 0.2 µg/mL (≈ 0.691 µM)
MIC (Pseudomonas aeruginosa [13]): > 2000 µg/mL
MIC (Escherichia coli [14]): > 2000 µg/mL
inhibition (Pseudomonas aeruginosa [15]): 29%
inhibition [16]: Active
MIC (Escherichia coli [17]): 3 µg/mL (≈ 10.4 µM)
inhibition (Pseudomonas aeruginosa [18]): 15%
MIC (Pseudomonas aeruginosa [19]): > 2000 µg/mL
MIC (Escherichia coli [20]): > 2000 µg/mL

B1: Enoyl-[acyl-carrier-protein] reductase [NADH] FabI (Pseudomonas aeruginosa), Q9ZFE4 (protein)
chain: T1 sequence (whole entry)
Km [21]: 4.7 µM
Vmax [21]: 1.5 nmol/min/mg
